Assay [1] concerns BMDC. As to the kind of experiment: Antiinflammatory activity in mouse BMDC assessed as downregulation of TLR4 expression. Type of assay: functional.
Assay [2] has as its target T1, Toll-like receptor 4 (Mus musculus) (UniProt Q9QUK6).
T1 sequence (whole entry): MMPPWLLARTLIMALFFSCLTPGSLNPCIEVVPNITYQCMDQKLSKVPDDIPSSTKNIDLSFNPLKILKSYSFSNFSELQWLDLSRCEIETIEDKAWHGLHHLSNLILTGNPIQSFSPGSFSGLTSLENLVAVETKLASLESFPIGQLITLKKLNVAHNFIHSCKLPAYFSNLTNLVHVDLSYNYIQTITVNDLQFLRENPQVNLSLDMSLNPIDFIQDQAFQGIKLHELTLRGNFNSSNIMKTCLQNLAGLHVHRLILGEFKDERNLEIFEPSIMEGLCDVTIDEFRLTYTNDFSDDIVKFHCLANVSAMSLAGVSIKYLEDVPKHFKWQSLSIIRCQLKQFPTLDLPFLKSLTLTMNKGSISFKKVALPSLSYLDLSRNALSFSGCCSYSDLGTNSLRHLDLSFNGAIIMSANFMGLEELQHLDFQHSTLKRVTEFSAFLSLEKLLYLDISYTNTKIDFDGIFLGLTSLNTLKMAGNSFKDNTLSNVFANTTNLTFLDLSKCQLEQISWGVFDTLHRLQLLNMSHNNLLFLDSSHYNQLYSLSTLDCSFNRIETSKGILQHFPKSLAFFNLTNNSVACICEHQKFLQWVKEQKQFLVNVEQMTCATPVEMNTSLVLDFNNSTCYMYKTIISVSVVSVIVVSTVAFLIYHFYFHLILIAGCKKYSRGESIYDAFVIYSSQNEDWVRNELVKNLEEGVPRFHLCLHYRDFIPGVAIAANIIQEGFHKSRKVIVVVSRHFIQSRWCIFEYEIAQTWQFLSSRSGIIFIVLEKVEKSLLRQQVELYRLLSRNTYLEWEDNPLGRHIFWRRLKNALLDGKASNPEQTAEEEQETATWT
As to the kind of experiment: Inhibition of TLR4 in C57BL/6 mouse BMDC assessed as reduction of LPS-induced IL-23 production at 5 ug/mL preincubated for 2 hrs prior to LPS challenge measured after 24 hrs by ELISA. Put shortly: (§1)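 C57BL/6 bone marrow DCs were generated in complete RPMI with 10 ng/mL GM-CSF. They were preincubated ± compound at 5 μg/mL for 2 h, then stimulated with LPS for 24 h. TNF-α, IL-6 and IL-23 in conditioned medium were measured by ELISA. Values are means of triplicates ± SEM pooled from 4 experiments.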

Assay [3] deals with T1, Toll-like receptor 4 (Mus musculus). In words: Inhibition of TLR4 in C57BL/6 mouse BMDC assessed as reduction of LPS-induced TNF-alpha production at 5 ug/mL preincubated for 2 hrs prior to LPS challenge measured after 24 hrs by ELISA. A digest of the protocol: as §1
In general terms: An ELISA detects its analyte on a solid surface through an enzyme-linked reagent.

Assay [4] has as its system Mus musculus. In words: Antiinflammatory activity in DBA/1 mouse assessed as reduction in number of PMA/ionomycin-stimulated gammadelta+ T cells expressing IL-17 at 50 ug/kg, sc administered 2 days prior to collagen challenge continued till day 21 post collagen challenge by flow cytometric analysis relative to control. Format: functional, organism-based. The following applies: T-cell. Put shortly: (§2)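 CIA mice given test agent (1 μg/dose) or PBS subcutaneously on days −2, 0 and 21. Draining lymph node cells (10^6/mL) in complete RPMI were stimulated ± 50 ng/mL PMA plus 500 ng/mL ionomycin, with 10 μg/mL brefeldin A for 5 h at 37 °C. Cells were surface-stained for CD4, CD8 and γδ, fixed and permeabilized, then stained for intracellular IFNγ and IL-17A. Gating used isotype controls. Cell numbers per individual mouse; naive n = 7, treated groups n = 13.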

Assay [5] deals with Mus musculus. In words: Antiinflammatory activity in DBA/1 mouse collagen-induced arthritis model assessed as reduction in number of PMA/ionomycin-stimulated total DLN cells expressing IFNgamma at 50 ug/kg, sc administered 2 days prior to collagen challenge continued till day 21 post collagen challenge by flow cytometric analysis relative to control. Format: functional, organism-based. A digest of the protocol:
as §2
A general note: A flow cytometer gives signals particle by particle.

Assay [6] deals with T2, Toll-like receptor 9 (Mus musculus) (UniProt Q9EQU3).
T2 sequence (whole entry): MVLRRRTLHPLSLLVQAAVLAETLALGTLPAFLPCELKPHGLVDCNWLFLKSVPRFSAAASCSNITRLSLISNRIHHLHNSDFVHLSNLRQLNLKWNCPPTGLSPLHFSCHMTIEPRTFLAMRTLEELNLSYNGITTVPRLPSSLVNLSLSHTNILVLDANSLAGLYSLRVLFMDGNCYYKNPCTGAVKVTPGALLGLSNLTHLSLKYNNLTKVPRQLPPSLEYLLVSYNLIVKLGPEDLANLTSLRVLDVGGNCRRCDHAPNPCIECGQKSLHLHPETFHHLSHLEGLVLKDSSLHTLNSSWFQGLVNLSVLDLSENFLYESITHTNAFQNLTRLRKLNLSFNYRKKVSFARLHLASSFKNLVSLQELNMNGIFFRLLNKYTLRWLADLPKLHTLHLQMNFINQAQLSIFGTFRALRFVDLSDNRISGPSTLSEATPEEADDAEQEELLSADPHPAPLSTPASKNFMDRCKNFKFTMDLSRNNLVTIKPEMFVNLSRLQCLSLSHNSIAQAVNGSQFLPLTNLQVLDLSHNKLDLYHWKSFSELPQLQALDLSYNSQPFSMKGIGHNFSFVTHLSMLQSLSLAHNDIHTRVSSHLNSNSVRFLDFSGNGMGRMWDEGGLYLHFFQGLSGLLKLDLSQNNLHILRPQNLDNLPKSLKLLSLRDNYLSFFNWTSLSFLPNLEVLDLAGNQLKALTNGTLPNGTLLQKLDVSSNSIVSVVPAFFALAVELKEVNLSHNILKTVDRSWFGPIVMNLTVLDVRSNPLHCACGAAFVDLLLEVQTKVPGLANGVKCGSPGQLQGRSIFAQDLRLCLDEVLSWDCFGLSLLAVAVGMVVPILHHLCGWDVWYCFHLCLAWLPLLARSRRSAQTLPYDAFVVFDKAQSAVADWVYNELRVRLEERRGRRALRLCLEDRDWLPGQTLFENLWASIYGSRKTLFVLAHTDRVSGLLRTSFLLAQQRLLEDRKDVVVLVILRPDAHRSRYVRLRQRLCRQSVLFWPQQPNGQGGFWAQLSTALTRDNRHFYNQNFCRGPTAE
As to the kind of experiment: Inhibition of TLR9 in BALB/c mouse BMDM assessed as downregulation of CpG-stimulated IL-12p40 level at 5 ug/ml preincubated for 18 hrs followed by CpG challenge measured after 24 hrs by ELISA relative to control. Put shortly:
(§3)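 BALB/c male bone marrow macrophages were differentiated 7 days with L929 supernatant (≥99% CD11b+/F4/80+). Cells were plated at 2 × 10^5/well in triplicate, rested overnight, and given compounds at 5 μg/mL for 18 h. They were then stimulated with 100 ng/mL S. minnesota LPS, 10 ng/mL Pam3CSK4 (BLP) or 0.01 μM CpG for 24 h. Supernatant IL-12p40 and IL-6 were measured by ELISA (sensitivity 16 pg/mL).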

In assay [7] the target is T1, Toll-like receptor 4 (Mus musculus). As to the kind of experiment: Inhibition of TLR4 in BALB/c mouse BMDM assessed as downregulation of LPS-stimulated IL-6 level at 5 ug/ml preincubated for 18 hrs followed by LPS challenge measured after 24 hrs by ELISA relative to control. Put shortly:
as §3

Activity and inhibition data for one compound are collected here from ChEMBL document CHEMBL3108700, “Designing anti-inflammatory drugs from parasitic worms: a synthetic small molecule analogue of the Acanthocheilonema viteae product ES-62 prevents development of collagen-induced arthritis” (J Med Chem, 2013).

Calls of active or inactive are those of the source. Unless noted, the rule behind the calls is not given here.

With `CN(C)CCS(=O)(=O)Cc1ccc(Br)cc1`, in assay [1], the result was inactive. Also, the inhibition entry in assay [2], in assay [3], in assay [6] and in assay [7] was “Active” each time. Further, the outcome in assay [4] and in assay [5] was Active.
